Measured values taken from ChEMBL document CHEMBL3808334, “Synthesis and in vitro evaluation of novel triazine analogues as anticancer agents and their interaction studies with bovine serum albumin” (Eur J Med Chem, 2016).

Experiments:
Format in all cases: functional
[1] = tested on: M14; assay: Growth inhibition of human M14 cells assessed as cell growth at 10 uM incubated for 48 hrs by sulforhodamine B assay; details: M14, 48 h, read-out: Activity
[2] = tested on: M14; assay: Growth inhibition of human M14 cells incubated for 48 hrs by sulforhodamine B assay; details: M14, 48 h
Outline: (§1)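 Cells were plated at 5,000–40,000 per well according to doubling time and preincubated 24 h at 37 °C in 5% CO2; time-zero plates were then TCA-fixed. Five concentrations (10-fold or ½-log dilutions, DMSO stock) were incubated 48 h. Cells were TCA-fixed, stained with 0.4% SRB and read at 515 nm. GI50 was taken where [(Ti−Tz)/(C−Tz)]×100 = 50.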

[3] = tested on: NCI-H23; assay: Growth inhibition of human NCI-H23 cells assessed as cell growth at 10^-7 M incubated for 48 hrs by sulforhodamine B assay; details: NCI-H23, 48 h, read-out: Activity
[4] = tested on: ACHN; assay: Growth inhibition of human ACHN cells incubated for 48 hrs by sulforhodamine B assay
Outline: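 Five-dose assay: five concentrations from 10-fold or ½-log serial dilutions. Cells are plated at 5,000–40,000 per well according to doubling time, grown 24 h, then exposed 48 h at 37 °C, 5% CO₂. Fixed with cold 50% TCA (final addition) for 60 min at 4 °C and stained with 0.4% SRB in 1% acetic acid. Bound dye is solubilized in 10 mM Tris base and read at 515 nm. GI₅₀ is where [(Ti−Tz)/(C−Tz)]×100 = 50, with a time-zero plate as Tz.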

[5] = tested on: NCI/ADR-RES; assay: Growth inhibition of human NCI/ADR-RES cells assessed as cell growth at 10^-4 M incubated for 48 hrs by sulforhodamine B assay; details: read-out: Activity
[6] = Growth inhibition of human TK10 cells assessed as cell growth at 10 uM incubated for 48 hrs by sulforhodamine B assay; details: TK-10, 48 h, read-out: Activity
[7] = Growth inhibition of human SNB75 cells assessed as cell growth at 10^-6 M incubated for 48 hrs by sulforhodamine B assay; details: SNB-75, 48 h, read-out: Activity
[8] = tested on: MCF7; assay: Growth inhibition of human MCF7 cells assessed as cell growth at 10^-8 M incubated for 48 hrs by sulforhodamine B assay; details: MCF7, 48 h, read-out: Activity
[9] = tested on: NCI-H322M; assay: Growth inhibition of human NCI-H322M cells assessed as cell growth at 10 uM incubated for 48 hrs by sulforhodamine B assay; details: read-out: Activity
[10] = Growth inhibition of human OVCAR4 cells incubated for 48 hrs by sulforhodamine B assay; details: OVCAR-4, 48 h; outline: as §1
[11] = Growth inhibition of human RPMI8226 cells assessed as cell growth at 10 uM incubated for 48 hrs by sulforhodamine B assay; details: RPMI-8226, 48 h, read-out: Activity
[12] = Growth inhibition of human HOP92 cells incubated for 48 hrs by sulforhodamine B assay; details: HOP-92, 48 h
Outline: (§2)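 Cells seeded at 5,000–40,000/well according to doubling time and preincubated 24 h at 37 °C, 5% CO2. Time-zero plates were TCA-fixed. DMSO concentrate was diluted in medium with 50 µg/ml gentamicin to give five concentrations (10-fold or ½ log steps), then exposed 48 h. Cells were TCA-fixed, stained with 0.4% SRB and read at 515 nm. Percent growth was taken against time-zero and control; GI50, TGI and LC50 derived.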

[13] = tested on: A498; assay: Growth inhibition of human A498 cells assessed as cell growth at 10 uM incubated for 48 hrs by sulforhodamine B assay; details: A498, 48 h, read-out: Activity
Outline: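 One-dose screen at 10 µM final. Cells are plated at 5,000–40,000 per well according to doubling time and preincubated 24 h at 37 °C, 5% CO₂. Compound (DMSO stock diluted in medium with 50 µg/ml gentamicin) is then added for 48 h. Growth percent is read by sulforhodamine B staining, absorbance at 515 nm.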

[14] = Growth inhibition of human SF295 cells assessed as cell growth at 10^-4 M incubated for 48 hrs by sulforhodamine B assay; details: SF-295, 48 h, read-out: Activity
[15] = Growth inhibition of human RXF393 cells incubated for 48 hrs by sulforhodamine B assay; details: RXF 393, 48 h; outline: as §1
[16] = tested on: EKVX; assay: Growth inhibition of human EKVX cells incubated for 48 hrs by sulforhodamine B assay; outline: as §2
[17] = Growth inhibition of human HOP62 cells assessed as cell growth at 10^-5 M incubated for 48 hrs by sulforhodamine B assay; details: HOP-62, 48 h, read-out: Activity
[18] = tested on: SN12C; assay: Growth inhibition of human SN12C cells assessed as cell growth at 10^-8 M incubated for 48 hrs by sulforhodamine B assay; details: read-out: Activity
[19] = tested on: SK-MEL-28; assay: Growth inhibition of human SK-MEL-28 cells assessed as cell growth at 10^-7 M incubated for 48 hrs by sulforhodamine B assay; details: SK-MEL-28, 48 h, read-out: Activity
[20] = Growth inhibition of human Hs 578T cells assessed as cell growth at 10^-4 M incubated for 48 hrs by sulforhodamine B assay; details: read-out: Activity
[21] = Growth inhibition of human SF295 cells assessed as cell growth at 10^-8 M incubated for 48 hrs by sulforhodamine B assay; details: SF-295, 48 h, read-out: Activity
[22] = tested on: SK-MEL-28; assay: Growth inhibition of human SK-MEL-28 cells assessed as cell growth at 10^-8 M incubated for 48 hrs by sulforhodamine B assay; details: SK-MEL-28, 48 h, read-out: Activity
[23] = tested on: NCI-H322M; assay: Growth inhibition of human NCI-H322M cells incubated for 48 hrs by sulforhodamine B assay; outline: as §1
[24] = tested on: MDA-MB-231; assay: Growth inhibition of human MDA-MB-231 cells assessed as cell growth at 10^-8 M incubated for 48 hrs by sulforhodamine B assay; details: MDA-MB-231, 48 h, read-out: Activity
[25] = read-out: LC50 (the source's name)
[26] = read-out: pLC50 (the source's name) (converted)

## c1ccc(-c2nc(Nc3ccc(-c4nc5ccccc5[nH]4)cc3)nc(N3CCOCC3)n2)cc1
[1]
  growth at 10 µM: -80.7%
[2]; read-out: GI50
  GI50: 1340 nM
[2]; [25]
  CC50: 6300 nM
[2]; read-out: TGI
  TGI: 2900 nM
[2]; read-out: pGI50 (converted)
  GI50: 1350 nM
[2]; [26]
  CC50: 6310 nM
[2]; read-out: pTGI (converted)
  TGI: 2880 nM
[3]
  growth at 0.1 µM: 95%
[4]; read-out: GI50
  GI50: 1250 nM
[4]; [25]
  CC50: 6040 nM
[4]; read-out: TGI
  TGI: 2740 nM
[4]; read-out: pGI50 (converted)
  GI50: 1260 nM
[4]; [26]
  CC50: 6030 nM
[4]; read-out: pTGI (converted)
  TGI: 2750 nM
[5]
  growth at 100 µM: -33%
[6]
  growth at 10 µM: -58.1%
[7]
  growth at 1 µM: 88%
[8]
  growth at 0.01 µM: 92%
[9]
  growth at 10 µM: -0.47%
[10]; read-out: GI50
  GI50: 1680 nM
[10]; [25]
  CC50: 5630 nM
[10]; read-out: TGI
  TGI: 3080 nM
[10]; read-out: pGI50 (converted)
  GI50: 1700 nM
[10]; [26]
  CC50: 5620 nM
[10]; read-out: pTGI (converted)
  TGI: 3090 nM
[11]
  growth at 10 µM: -22.6%
[12]; read-out: GI50
  GI50: 1380 nM
[12]; read-out: LC50
  LC50 (concentration killing 50% of starting cells): 6730 nM
[12]; read-out: TGI
  TGI: 3050 nM
[12]; read-out: pGI50 (converted)
  GI50: 1380 nM
[12]; read-out: pLC50 (converted)
  LC50 (concentration killing 50% of starting cells): 6760 nM
[12]; read-out: pTGI (converted)
  TGI: 3020 nM
[13]
  growth at 10 µM: -83.4%
[14]
  growth at 100 µM: -71%
[15]; read-out: GI50
  GI50: 501 nM
[15]; [25]
  CC50: 7240 nM
[15]; read-out: TGI
  TGI: 2120 nM
[15]; read-out: pGI50 (converted)
  GI50: 501 nM
[15]; [26]
  CC50: 7240 nM
[15]; read-out: pTGI (converted)
  TGI: 2140 nM
[16]; read-out: GI50
  GI50: 1590 nM
[16]; read-out: LC50
  LC50: 7330 nM
[16]; read-out: TGI
  TGI: 3420 nM
[16]; read-out: pGI50 (converted)
  GI50: 1580 nM
[16]; read-out: pLC50 (converted)
  LC50: 7410 nM
[16]; read-out: pTGI (converted)
  TGI: 3390 nM
[17]
  growth at 10 µM: -74%
[18]
  growth at 0.01 µM: 96%
[19]
  growth at 0.1 µM: 97%
[20]
  growth at 100 µM: -43%
[21]
  growth at 0.01 µM: 94%
[22]
  growth at 0.01 µM: 103%
[23]; read-out: GI50
  GI50: 1650 nM
[23]; [25]
  CC50: 6670 nM
[23]; read-out: TGI
  TGI: 3310 nM
[23]; read-out: pGI50 (converted)
  GI50: 1660 nM
[23]; [26]
  CC50: 6610 nM
[23]; read-out: pTGI (converted)
  TGI: 3310 nM
[24]
  growth at 0.01 µM: 97%

## Clc1ccc(-c2nc(Nc3ccc(-c4nc5ccccc5[nH]4)cc3)nc(N3CCOCC3)n2)cc1
[1]
  growth at 10 µM: -82.6%
[2]; read-out: GI50
  GI50: 370 nM
[2]; read-out: TGI
  TGI: 1480 nM
[2]; read-out: pGI50 (converted)
  GI50: 372 nM
[2]; read-out: pTGI (converted)
  TGI: 1480 nM
[3]
  growth at 0.1 µM: 92%
[4]; read-out: GI50
  GI50: 1050 nM
[4]; read-out: TGI
  TGI: 2380 nM
[4]; read-out: pGI50 (converted)
  GI50: 1050 nM
[4]; read-out: pTGI (converted)
  TGI: 2400 nM
[5]
  growth at 100 µM: -7%
[6]
  growth at 10 µM: -94.4%
[7]
  growth at 1 µM: 95%
[8]
  growth at 0.01 µM: 92%
[9]
  growth at 10 µM: -92.8%
[10]; read-out: GI50
  GI50: 1040 nM
[10]; [25]
  CC50: 5530 nM
[10]; read-out: TGI
  TGI: 2400 nM
[10]; read-out: pGI50 (converted)
  GI50: 1050 nM
[10]; [26]
  CC50: 5500 nM
[10]; read-out: pTGI (converted)
  TGI: 2400 nM
[11]
  growth at 10 µM: -73.4%
[12]; read-out: GI50
  GI50: 1300 nM
[12]; read-out: LC50
  LC50 (concentration killing 50% of starting cells): 5610 nM
[12]; read-out: TGI
  TGI: 2700 nM
[12]; read-out: pGI50 (converted)
  GI50: 1290 nM
[12]; read-out: pLC50 (converted)
  LC50 (concentration killing 50% of starting cells): 5620 nM
[12]; read-out: pTGI (converted)
  TGI: 2690 nM
[13]
  growth at 10 µM: -81.5%
[14]
  growth at 100 µM: -10%
[15]; read-out: GI50
  GI50: 222 nM
[15]; read-out: TGI
  TGI: 450 nM
[15]; read-out: pGI50 (converted)
  GI50: 224 nM
[15]; read-out: pTGI (converted)
  TGI: 447 nM
[16]; read-out: GI50
  GI50: 1140 nM
[16]; read-out: TGI
  TGI: 2630 nM
[16]; read-out: pGI50 (converted)
  GI50: 1150 nM
[16]; read-out: pTGI (converted)
  TGI: 2630 nM
[17]
  growth at 10 µM: -77%
[18]
  growth at 0.01 µM: 95%
[19]
  growth at 0.1 µM: 102%
[20]
  growth at 100 µM: -7%
[21]
  growth at 0.01 µM: 97%
[22]
  growth at 0.01 µM: 105%
[23]; read-out: GI50
  GI50: 303 nM
[23]; read-out: TGI
  TGI: 1070 nM
[23]; read-out: pGI50 (converted)
  GI50: 302 nM
[23]; read-out: pTGI (converted)
  TGI: 1070 nM
[24]
  growth at 0.01 µM: 93%
